The results in this text go back to PMC9670014 (SLAS discovery : advancing life sciences R & D, 2022).

The assay concerns the target T1, NR2F6 (Mus musculus, UniProt P43136).
T1 sequence (P43136 1-390): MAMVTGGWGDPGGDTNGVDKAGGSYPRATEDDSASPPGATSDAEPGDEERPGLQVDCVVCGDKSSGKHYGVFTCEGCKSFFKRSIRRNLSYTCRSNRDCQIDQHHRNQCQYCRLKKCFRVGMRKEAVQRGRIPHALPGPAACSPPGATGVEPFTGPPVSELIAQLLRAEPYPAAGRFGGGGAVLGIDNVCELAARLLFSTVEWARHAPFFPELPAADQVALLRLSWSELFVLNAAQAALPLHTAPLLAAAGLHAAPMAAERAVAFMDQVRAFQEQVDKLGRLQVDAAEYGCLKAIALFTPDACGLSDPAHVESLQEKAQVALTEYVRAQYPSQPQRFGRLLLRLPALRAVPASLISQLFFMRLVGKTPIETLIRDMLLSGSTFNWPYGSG
The assay can be described thus: NR2F6/Il17a luciferase assay in transiently transfected HEK293 cells. Conditions: Maxcyte transfected HEK293 cells, 384-well format, Troglitazone 62.5uM. The class given is cell-based. Summed up: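 HEK293 cells grown in DMEM with 10% heat-inactivated FBS and 1% penicillin-streptomycin, harvested at 70% confluency, and resuspended in electroporation buffer at 1×10^8 cells/mL. Il17a::luc plus NR2F6 or empty vector was electroporated with DNA amount titrated, then recovered 5 h at 37 °C. Luciferase was read with positive control versus untreated samples.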

In the case of `Cc1c(C)c2c(c(C)c1O)CCC(C)(COc1ccc(CC3SC(=O)NC3=O)cc1)O2` (stereo not shown) [Troglitazone], the “NR2F6's repressive transcriptional response (Il17a luciferase signal)” value was “further enhanced”.
